Results: ChEMBL document CHEMBL1150225, “Cytotoxic cholestane glycosides from the bulbs of Ornithogalum saundersiae” (J Nat Prod, 2001)

System: HL-60
Test: Cytotoxicity against human HL60 cells after 72 hrs by MTT assay
Type: functional, cell-based
Conditions: HL-60, 72 h
Method in brief: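 HL-60 leukemia cells kept in RPMI 1640 with 10% fetal bovine serum, L-glutamine, 100 units/mL penicillin and 100 μg/mL streptomycin. Cells at 3 × 10^4 cells/mL exposed continuously to compound for 72 h. Growth read by MTT reduction. IC50 (50% inhibition) calculated from each compound's dose–response curve.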

CN(Cc1cnc2nc(N)nc(N)c2n1)c1ccc(C(=O)N[C@@H](CCC(=O)O)C(=O)O)cc1 [METHOTREXATE]
IC50: 12 nM
